The values below come from ChEMBL document CHEMBL3525931, “Stereoselective interaction of pantoprazole with ABCG2. II. In vitro flux analysis” (Drug Metab Dispos, 2012).

The target of data set [1] is T1, Broad substrate specificity ATP-binding cassette transporter ABCG2 (Homo sapiens, UniProt Q9UNQ0).
T1 sequence (Q9UNQ0 whole entry): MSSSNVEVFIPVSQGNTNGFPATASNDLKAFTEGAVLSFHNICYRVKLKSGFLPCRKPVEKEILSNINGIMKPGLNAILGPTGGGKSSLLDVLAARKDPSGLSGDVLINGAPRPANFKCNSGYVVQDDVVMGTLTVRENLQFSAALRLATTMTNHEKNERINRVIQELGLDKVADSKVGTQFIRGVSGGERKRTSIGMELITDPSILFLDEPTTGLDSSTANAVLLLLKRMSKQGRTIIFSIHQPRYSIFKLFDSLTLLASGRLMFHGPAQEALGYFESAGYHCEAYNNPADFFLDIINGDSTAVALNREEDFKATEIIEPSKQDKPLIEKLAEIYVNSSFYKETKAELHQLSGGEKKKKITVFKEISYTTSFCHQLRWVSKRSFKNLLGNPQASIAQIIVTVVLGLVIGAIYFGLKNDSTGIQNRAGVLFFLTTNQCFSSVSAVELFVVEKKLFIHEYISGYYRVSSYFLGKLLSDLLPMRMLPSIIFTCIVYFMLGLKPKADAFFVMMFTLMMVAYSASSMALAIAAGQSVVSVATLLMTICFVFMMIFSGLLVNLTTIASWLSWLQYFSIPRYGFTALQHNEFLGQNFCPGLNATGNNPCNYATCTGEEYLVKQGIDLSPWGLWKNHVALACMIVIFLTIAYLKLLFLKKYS
Description: Observed permeability in MDCK2 cells expressing human ABCG2 assessed as ABCG2-mediated basolateral to apical transport at 3 uM after 0.5 to 1 hrs by HPLC method. The format is ADME, cell-based. The note with it: mdck-ii. A digest of the protocol: (§1)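 Mock (empty pcDNA3.1) or rat Abcg2/human ABCG2-transfected MDCKII, G418-selected, seeded on 3.0-μm Transwell filters at 1.0×10^6 cells/well, grown 4 days to TEER >200 Ω·cm². Single isomer loaded apical or basolateral in serum-free Opti-MEM I with 0.2 μCi/ml [3H]mannitol, 37°C 5% CO2. Receiver sampled at 0.5 and 1 h. Quantified by HPLC-UV 290 nm. Permeability = initial rate/(area × donor concentration). Efflux ratio = B→A rate / A→B rate. n = 3, mean ± S.D.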

The target in data set [2] is T1, Broad substrate specificity ATP-binding cassette transporter ABCG2. The data set can be described thus: Observed permeability in MDCK2 cells expressing human ABCG2 assessed as ABCG2-mediated basolateral to apical transport at 10 uM after 0.5 to 1 hrs by HPLC method. The note with it: mdck-ii. The format is ADME, cell-based. A digest of the protocol:
as §1

Data set [3] has the same target. Description: Maximum drug transport rate in MDCK2 cells expressing human ABCG2 assessed as ABCG2-mediated transport by HPLC method. The format is ADME, cell-based. The note with it: mdck-ii. A digest of the protocol:
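Kinetics came from the same Transwell bidirectional flux runs in rat Abcg2- or human ABCG2-MDCKII, with donor 3–200 μM single isomer. Cellular concentrations were predicted from a three-compartment model using PS_D from mock cells and PS_PC from mannitol. Apparent apical efflux permeability was fitted against predicted cellular concentration by saturable kinetics to give K_M and T_max.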

Data set [4] in a line: Observed permeability in MDCK2 cells assessed as basolateral to apical transport at 50 uM after 0.5 to 1 hrs by HPLC method. The format is ADME, cell-based, Canis lupus familiaris. The note with it: dog, mdck-ii. The method, boiled down:
as §1

For `COc1ccnc(C[S@+]([O-])c2nc3cc(OC(F)F)ccc3[nH]2)c1OC`, the Papp stood at 254 uL/hr/cm2 in data set [1], 255 uL/hr/cm2 in data set [2] and 126 uL/hr/cm2 in data set [4]. In addition, the Drug transport in data set [3] stood at 3.29 nmol/hr.cm2.
Regarding `COc1ccnc(C[S@@+]([O-])c2nc3cc(OC(F)F)ccc3[nH]2)c1OC`, the Papp is 258 uL/hr/cm2 in data set [1], 246 uL/hr/cm2 in data set [2] and 135 uL/hr/cm2 in data set [4]. In addition, the Drug transport in data set [3] is 10.2 nmol/hr.cm2.
